Active and inactive are the calls of the source. The rule behind the calls is not given here.
Key:
K562 = experiment: Cytotoxicity against human K562 cells after 72 hrs by calcein-AM assay; assay type: functional, cell-based; conditions: K562, 72 h
MCF7 = experiment: Cytotoxicity against human MCF7 cells after 72 hrs by calcein-AM assay; assay type: functional, cell-based; conditions: MCF7, 72 h
G-361 [1] = experiment: Induction of apoptosis in human G361 cells assessed as caspase-3/7 activation at 2 uM after 24 hrs by fluorescence assay relative to control; assay type: functional
How it was run: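 G361 cells seeded at 20,000 per well overnight, then exposed 24 h to compound at 2 µM final. 3x caspase-3/7 buffer (HEPES pH 7.4, NaCl, KCl, MgCl2, EGTA, NP-40, CHAPS, sucrose, DTT, PMSF) with Ac-DEVD-AMC substrate added; incubated 37 °C, fluorescence read after 4 h at 346/442 nm; activity expressed relative to untreated cells.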

HOS = experiment: Cytotoxicity against human HOS cells after 72 hrs by calcein-AM assay; assay type: functional, cell-based
G-361 [2] = experiment: Cytotoxicity against human G361 cells after 72 hrs by calcein-AM assay; assay type: functional, cell-based; conditions: G-361, 72 h
HCT-116 = experiment: Cytotoxicity against human HCT116 cells after 72 hrs by calcein-AM assay; assay type: functional, cell-based; conditions: HCT-116, 72 h
HeLa = experiment: Cytotoxicity against human HeLa cells after 72 hrs by calcein-AM assay; assay type: functional, cell-based

`O=C(N[C@H](Cc1ccccc1)C(=O)Nc1ccc(Cl)cc1)c1ccc(Cl)cc1O` was tested, and the IC50 (K562) was > 10 µM and the IC50 (MCF7) was > 10 µM.
In the case of `O=C(N[C@@H](Cc1ccccc1)C(=O)Nc1ccc(Cl)cc1)c1cc(Cl)ccc1O`, the IC50 (K562) is reported as > 10 µM and the IC50 (MCF7) is reported as 7.9 µM.
For `CC(C)[C@H](NC(=O)c1cc(Cl)ccc1O)C(=O)Nc1ccc(C(F)(F)F)cc1`, the Activity (G-361 [1]) was “Active”, the IC50 (K562) was 4.5 µM and the IC50 (HOS) was 7 µM. The IC50 (G-361 [2]) was 6.6 µM, the IC50 (HCT-116) was 5.9 µM and the IC50 (MCF7) was 7.3 µM. It also gave an IC50 (HeLa) of 5.4 µM.
For `C[C@H](NC(=O)c1cc(Cl)ccc1O)C(=O)Nc1ccc(C(F)(F)F)cc1`, the IC50 (K562) was > 12.5 µM and the IC50 (MCF7) was > 12.5 µM.
`CC(C)[C@H](NC(=O)c1cc(Cl)ccc1O)C(=O)Nc1ccccc1` was tested, and the IC50 (K562) was > 10 µM and the IC50 (MCF7) was > 10 µM.
`C[C@H](NC(=O)c1ccc(Cl)cc1O)C(=O)Nc1ccc(C(F)(F)F)cc1` was tested, and the IC50 (K562) was > 12.5 µM and the IC50 (MCF7) was > 12.5 µM.
`CC(C)[C@H](NC(=O)c1ccc(Cl)cc1O)C(=O)Nc1ccc(Br)cc1` was tested, and the IC50 (K562) was > 10 µM and the IC50 (MCF7) was > 10 µM.
`CC(C)[C@H](NC(=O)c1ccc(Cl)cc1O)C(=O)Nc1ccc(Cl)cc1` was tested, and the IC50 (K562) was > 10 µM and the IC50 (MCF7) was > 10 µM.
For `CC[C@H](CO)Nc1nc(NCc2ccccc2)c2ncn(C(C)C)c2n1` [SELICICLIB], the IC50 (MCF7) was 12.3 µM.
For `O=C(N[C@@H](Cc1ccccc1)C(=O)Nc1ccc(Cl)cc1)c1ccc(Cl)cc1O`, the IC50 (K562) was > 10 µM and the IC50 (MCF7) was 9.1 µM.
With `O=C(N[C@@H](CC1CCCCC1)C(=O)Nc1cccc(C(F)(F)F)c1)c1cc(Cl)ccc1O` the “fold change (FC)” value (G-361 [1]) was >10, the IC50 (K562) was 3.4 µM and the IC50 (HOS) was 3.4 µM. It also gave an IC50 (G-361 [2]) of 1.3 µM, an IC50 (HCT-116) of 1.5 µM and an IC50 (MCF7) of 2.3 µM. It also gave an IC50 (HeLa) of 1.3 µM.
For `CC(C)(C)[C@H](NC(=O)c1cc(Cl)ccc1O)C(=O)Nc1cccc(C(F)(F)F)c1`, the Activity (G-361 [1]) was “Active”, the IC50 (K562) was 5.9 µM and the IC50 (HOS) was 7.8 µM. The IC50 (G-361 [2]) was 8.3 µM, the IC50 (HCT-116) was 5.4 µM and the IC50 (MCF7) was 8.8 µM. The IC50 (HeLa) was 6.5 µM.
With `O=C(N[C@@H](Cc1ccccc1)C(=O)Nc1ccc(Cl)c(Cl)c1)c1cc(Cl)ccc1O` the IC50 (K562) was > 10 µM and the IC50 (MCF7) was > 10 µM.
For `C[C@H](NC(=O)c1ccc(Cl)cc1O)C(=O)Nc1ccc(Cl)c(Cl)c1`, the IC50 (K562) was > 12.5 µM and the IC50 (MCF7) was > 12.5 µM.
`COc1ccc(NC(=O)[C@@H](NC(=O)c2cc(Cl)ccc2O)C(C)C)cc1` was tested, and the IC50 (K562) was > 10 µM and the IC50 (MCF7) was > 10 µM.
With `O=C(N[C@@H](CC1CCCCC1)C(=O)Nc1ccc(Br)cc1)c1cc(Cl)ccc1O` the “fold change (FC)” value (G-361 [1]) was >10, the IC50 (K562) was 3 µM and the IC50 (HOS) was 3.3 µM. For the same compound, the IC50 (G-361 [2]) was 1.3 µM, the IC50 (HCT-116) was 2 µM and the IC50 (MCF7) was 1.9 µM. For the same compound, the IC50 (HeLa) was 1.3 µM.
`C[C@H](NC(=O)c1ccc(Cl)cc1O)C(=O)Nc1ccc(Cl)cc1` was tested, and the IC50 (K562) was > 10 µM and the IC50 (MCF7) was > 10 µM.

From ChEMBL document CHEMBL2424632, “Substituted 2-hydroxy-N-(arylalkyl)benzamides induce apoptosis in cancer cell lines” (Eur J Med Chem, 2013)
